Results pooled from the literature.
Target: Maternal embryonic leucine zipper kinase (MELK, Homo sapiens, UniProt Q14680)

With O=C(NCCCN1CCOCC1)c1ccc(Nc2nccc(-c3cc4ccccc4s3)n2)cc1 the remaining binding was 100% (binding; competition with immobilised ligand; 1 µM).
For C=CC(=O)N1CCC(C(=O)NCC(=O)N2CCN(c3nc(-c4cnc(N)nc4C(F)F)nc(N4CCOCC4)n3)CC2)CC1, the remaining binding was 100% (binding; competition with immobilised ligand; 1 µM).
CC(=O)C1=C(C)N(c2cccc(C(F)(F)F)c2)C(=O)N[C@@H]1c1ccc(C#N)nc1 gave a remaining binding of 88.2% (cell-free assay; competition with immobilised ligand; 1 µM).
The remaining binding of O=C(NCCCN1CCOCC1)c1ccc(Nc2ncc(Cl)c(-c3ccc(Cl)s3)n2)cc1 is reported as 69% (binding; competition with immobilised ligand; 1 µM).
C[C@@H]1CCN(c2nccc(-c3cnn4ncccc34)n2)C1 gave a remaining binding of 48% (binding; 1 µM).
With COc1ccc2c(c1)O[C@H](c1ccc(OC)c(OC)c1)C[C@@H]2NC(=O)C1(c2ccc3c(c2)OC(F)(F)O3)CC1 the remaining binding was 78% (cell-free assay; competition with immobilised ligand; 1 µM).
The remaining binding of FC(F)(F)Oc1cccc(-c2cnc3ccc(-c4ccncc4)nn23)c1 is reported as 56% (cell-free assay; competition with immobilised ligand; 5 µM).
The remaining binding of CN(C)c1nccc(-c2cnc3ncccn23)n1 is reported as 100% (binding; 1 µM).
CNC(=O)Nc1ccc2c(c1)CC[C@@]21OC(=O)N(CC(=O)N(Cc2ccc(F)cc2)[C@@H](C)C(F)(F)F)C1=O has a remaining binding of 91% (cell-free assay; competition with immobilised ligand; 1 µM).
Cc1cnn2ncc(-c3ccnc(N(C)C)n3)c2c1 gave a remaining binding of 100% (binding; 1 µM).
CC1=C(C#N)[C@@H](c2ccc3[nH]nc(C)c3c2)C(C#N)=C(c2ccc(Cl)cc2)N1 gave a remaining binding of 100% (cell-free assay; competition with immobilised ligand; 1 µM).
CN(c1nccc(-c2cnn3ncccc23)n1)C1CC1 gave a remaining binding of 73% (binding; 1 µM).
O=C(NCCCC1CCCCC1)c1ccc(CNC(=O)c2cnn(-c3ccccc3)c2C(F)(F)F)cc1 has a remaining binding of 80% (cell-free assay; competition with immobilised ligand; 0.1 µM).
With COc1cnc(Nc2cccc(S(N)(=O)=O)c2)nc1N1CCN(c2ccccc2)C(=O)C1 the remaining binding was 100% (binding; competition with immobilised ligand; 1 µM).
For O=S(=O)(NC1CCC(c2cc(F)ccc2F)(S(=O)(=O)c2ccc(Cl)cc2)CC1)C(F)(F)F (stereo not shown), the remaining binding was 69% (cell-free assay; competition with immobilised ligand; 1 µM).
O=C(NCC1CCOCC1)c1n[nH]cc1NC(=O)c1c(F)cccc1F gave a remaining binding of 69% (binding; competition with immobilised ligand; 1 µM).
With c1cnn2ncc(-c3ccnc(N4CCC45COC5)n3)c2c1 the remaining binding was 52% (binding; 1 µM).
O=C(c1ccc(Nc2ncc(Cl)c(-c3cc4ccccc4s3)n2)cc1)N1CCC(N2CCCC2)CC1 gave a remaining binding of 64% (binding; competition with immobilised ligand; 1 µM).
With c1cncc(-c2cccc(Nc3nccc(NC4CCCCC4)n3)c2)c1 the remaining binding was 84% (binding; competition with immobilised ligand; 10 µM).
For N[C@H]1CCN(c2nccc(-c3cnn4ncccc34)n2)C1, the remaining binding was 69% (binding; 1 µM).
The remaining binding of CCCCN(CCCC)C(=O)CN1C[C@H](c2cc(OC)c3c(c2)OCO3)[C@@H](C(=O)O)[C@@H]1CC(C)(C)CCC is reported as 100% (cell-free assay; competition with immobilised ligand; 1 µM).
Nc1ncc2c(n1)-c1c([nH]c3ccc(C#CC4CC4)cc13)CCCC2 has a remaining binding of 100% (binding; competition with immobilised ligand; 1 µM).
